Bioassay records from PubChem BioAssay.
Kir21 block: inhibitors of mouse Kir2.1 inward-rectifier potassium channel; Inward rectifier potassium channel 2 (Mus musculus), P35561; HEK293-Kir2.1, FluxOR thallium flux fluorescence; active compounds read low; B-score at 10 µM; actives 0.85% (n = 310,000); AID 1672, 2009;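 active means fluorescence ratio B-score at or below minus 3 SD of library scores, with starting-brightness B-score within 2 SD, cut at about -4.2 in these data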;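 further: channel flux triggered by added potassium and thallium sulfate stimulus; B-score of peak minus minimum fluorescence over baseline after thallium stimulus; more negative B-score means stronger Kir2.1 block with less thallium influx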
TRPC6 activator: mouse TRPC6 channel activators, primary screen, cell-based, HEK293, membrane potential dye. Short transient receptor potential channel 6 (Mus musculus), Q61143. actives 0.13% (n = 310,000). HEK293-TRPC6 membrane potential dye fluorescence; active compounds read high. B-score at 10 µM;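 active means B-score of the integrated fluorescence ratio above library mean plus 3 SD, and starting fluorescence ratio within library mean plus 5 SD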;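 further: higher score means more depolarization so channel activation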
Target sequence (Q61143 whole entry, looked up): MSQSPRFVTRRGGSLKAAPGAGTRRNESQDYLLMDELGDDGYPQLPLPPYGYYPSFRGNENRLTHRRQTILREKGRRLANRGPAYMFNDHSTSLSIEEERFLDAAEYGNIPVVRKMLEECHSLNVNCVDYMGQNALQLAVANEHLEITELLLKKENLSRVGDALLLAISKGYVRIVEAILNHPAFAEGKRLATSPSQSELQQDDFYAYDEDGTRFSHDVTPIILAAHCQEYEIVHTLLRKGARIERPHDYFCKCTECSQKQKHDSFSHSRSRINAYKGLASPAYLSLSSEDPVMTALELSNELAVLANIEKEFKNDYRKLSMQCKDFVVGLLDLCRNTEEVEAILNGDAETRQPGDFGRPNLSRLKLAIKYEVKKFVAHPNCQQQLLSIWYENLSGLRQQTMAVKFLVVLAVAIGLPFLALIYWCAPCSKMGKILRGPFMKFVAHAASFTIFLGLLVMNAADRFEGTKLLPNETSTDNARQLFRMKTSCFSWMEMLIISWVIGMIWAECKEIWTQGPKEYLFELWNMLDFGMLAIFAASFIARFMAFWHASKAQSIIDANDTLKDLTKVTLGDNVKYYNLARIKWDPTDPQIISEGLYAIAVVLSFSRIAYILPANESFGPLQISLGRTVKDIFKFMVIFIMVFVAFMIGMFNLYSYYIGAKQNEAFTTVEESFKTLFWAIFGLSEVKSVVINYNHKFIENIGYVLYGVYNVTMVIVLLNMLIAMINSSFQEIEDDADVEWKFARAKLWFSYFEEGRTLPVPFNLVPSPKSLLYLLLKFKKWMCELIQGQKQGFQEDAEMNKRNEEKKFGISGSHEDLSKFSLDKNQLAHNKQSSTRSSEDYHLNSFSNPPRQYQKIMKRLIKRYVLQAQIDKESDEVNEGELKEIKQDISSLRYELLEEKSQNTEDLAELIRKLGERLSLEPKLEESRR
TRPC6 inhibitor: mouse TRPC6 channel inhibitors, primary screen, cell-based, HEK293, membrane potential dye; Short transient receptor potential channel 6 (Mus musculus), Q61143; ACh-evoked depolarization; active compounds read low; B-score at 10 µM; actives 1.1% (n = 310,000); AID 2553, 2010;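 active means B-score under library mean minus 3 SD, initial fluorescence not abnormally high, positive integrated signal ratio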;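 further: B-score derived from integrated fluorescence ratio over the kinetic read; more negative B-score means stronger inhibition of depolarization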
TRPC4 block: inhibitors of mouse TRPC4 channel, primary screen, Fluo4 calcium, HEK293 TRPC4beta/mu-opioid cells. actives 0.39% (n = 300,000). AID 2247, 2010. Short transient receptor potential channel 4 (Mus musculus), Q9QUQ5. B-score at 10 µM. DAMGO-evoked Fluo4 calcium flux; active compounds read low;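 active means B-score over 3 SD under the library average, no early fluorescence shift, positive overall ratio signal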
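Signal: kinetic Fluo4 fluorescence imaging of calcium influx. Material: stable TRPC4beta/mu-opioid receptor HEK293 cells. Probe or stimulus: DAMGO in two steps, submaximal then maximal.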
TRPC4 PAM: positive allosteric modulators of TRPC4, primary screen, cell-based, mouse TRPC4beta, HEK293 mu-opioid, Fluo-4 calcium; DAMGO EC20, Fluo-4 Ca2+ flux; active compounds read high; Short transient receptor potential channel 4 (Mus musculus), Q9QUQ5; B-score at 10 µM; actives 0.42% (n = 310,000);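 active means B-score of calcium response area above 5 SD of library B-scores, with initial fluorescence ratio within 5 SD of library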
TRPC4 agonist: activators of mouse TRPC4 channel, primary screen, Fluo4 calcium, HEK293 TRPC4beta/mu-opioid cells; Short transient receptor potential channel 4 (Mus musculus), Q9QUQ5; Fluo4 calcium fluorescence; active compounds read high; B-score at 10 µM; actives 0.49% (n = 310,000); AID 2237, 2010;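 active means B-score above 5 SD of library B-scores, and initial fluorescence ratio not above library mean plus 5 SD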;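 further: positive B-score marks a calcium rise read as TRPC4 activation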
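Test system: HEK293 cells stably co-expressing mouse TRPC4beta and mu-opioid receptor | Schedule: Fluo4 dye loading 45 min at room temperature, 110 s recording | Measured by: Kinetic Fluo4 calcium fluorescence, 5 s baseline at 1 Hz | Evaluation: B score of integrated ratio | Controls: Buffer (low) and maximal DAMGO (high)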
Hits are given with their value. Rows were chosen to be rich in hits. Some 3% of all compounds tested hit in one or more screens of this group.

For Fc1ccc(Cn2cccc2C2=NC(c3ccccc3)CO2)cc1 (stereo unspecified) the results were Kir21 block -5.9, TRPC6 activator inactive, TRPC6 inhibitor inactive, TRPC4 block inactive, TRPC4 PAM inactive and TRPC4 agonist inactive.
For Cc1cc(C)c(S(=O)(=O)NCCc2ccccc2)c(C)c1 the results were Kir21 block -10, TRPC6 activator inactive, TRPC6 inhibitor inactive, TRPC4 block inactive, TRPC4 PAM inactive and TRPC4 agonist inactive.
`Cn1c(N)c(C(=O)COC(=O)CNS(=O)(=O)c2ccc(Cl)c(Cl)c2)c(=O)n(C)c1=O` gave Kir21 block inactive, TRPC6 activator inactive, TRPC6 inhibitor inactive, TRPC4 block -6, TRPC4 PAM inactive and TRPC4 agonist inactive.
`O=C(NC1CCc2ccccc21)c1cc(COc2cncc(Cl)c2)on1` (stereo unspecified) gave Kir21 block inactive, TRPC6 activator inactive, TRPC6 inhibitor inactive, TRPC4 block inactive, TRPC4 PAM inactive and TRPC4 agonist inactive.
`O=C1C(NS(=O)(=O)c2ccccc2)=C(N2CCN(c3ccc(F)cc3)CC2)C(=O)c2ccccc21` gave Kir21 block inactive, TRPC6 activator inactive, TRPC6 inhibitor inactive, TRPC4 block inactive, TRPC4 PAM inactive and TRPC4 agonist inactive.
For COc1ccc2[nH]c(=O)c(CN(C3CCCCC3)C(c3nnnn3Cc3ccco3)C(C)C)cc2c1 (stereo unspecified) the results were Kir21 block inactive, TRPC6 activator inactive, TRPC6 inhibitor inactive, TRPC4 block inactive, TRPC4 PAM inactive and TRPC4 agonist inactive.
Screening COc1cc(CNCc2ccccn2)ccc1OCc1cccc(Cl)c1 returned Kir21 block -7.61, TRPC6 activator inactive, TRPC6 inhibitor inactive, TRPC4 block inactive, TRPC4 PAM inactive and TRPC4 agonist inactive.
`COc1ccc(OCc2cc(C(=O)O)c(C)o2)cc1` gave Kir21 block inactive, TRPC6 activator inactive, TRPC6 inhibitor inactive, TRPC4 block inactive, TRPC4 PAM inactive and TRPC4 agonist inactive.
Screening COC(=O)C1CCN(Cc2ccc(C)cc2)CC1 returned Kir21 block inactive, TRPC6 activator inactive, TRPC6 inhibitor inactive, TRPC4 block inactive, TRPC4 PAM inactive and TRPC4 agonist inactive.
For COc1ccc(CC(=O)NC2CCS(=O)(=O)C2)cc1 (stereo unspecified) the results were Kir21 block inactive, TRPC6 activator inactive, TRPC6 inhibitor inactive, TRPC4 block inactive, TRPC4 PAM inactive and TRPC4 agonist inactive.
O=C(CN1CCOCC1)Nc1ccccc1Sc1ccc(Cl)cc1 was read as Kir21 block -5.2, TRPC6 activator inactive, TRPC6 inhibitor inactive, TRPC4 block inactive, TRPC4 PAM inactive and TRPC4 agonist inactive.
For CN1CCCC(OC(=O)c2cc(F)c(F)c(F)c2F)C1 (stereo unspecified) the results were Kir21 block inactive, TRPC6 activator inactive, TRPC6 inhibitor inactive, TRPC4 block inactive, TRPC4 PAM inactive and TRPC4 agonist inactive.
`O=C(CCSc1nnc2scc(-c3ccccc3)n12)NCc1ccc2c(c1)OCO2` gave Kir21 block inactive, TRPC6 activator inactive, TRPC6 inhibitor inactive, TRPC4 block inactive, TRPC4 PAM inactive and TRPC4 agonist inactive.
C=CCn1c(SCc2ccc(C(=O)OC)cc2)nnc1-c1sc(N)nc1C was read as Kir21 block inactive, TRPC6 activator inactive, TRPC6 inhibitor inactive, TRPC4 block inactive, TRPC4 PAM inactive and TRPC4 agonist inactive.
C=CCN1C(=O)c2ccc(C(=O)N(CCOC)c3c(N)n(CCCC)c(=O)[nH]c3=O)cc2C1=O was read as Kir21 block inactive, TRPC6 activator inactive, TRPC6 inhibitor inactive, TRPC4 block inactive, TRPC4 PAM inactive and TRPC4 agonist inactive.
`COc1ccc(CCNC(C)=O)cc1` gave Kir21 block inactive, TRPC6 activator inactive, TRPC6 inhibitor inactive, TRPC4 block inactive, TRPC4 PAM inactive and TRPC4 agonist inactive.
C=CCN1C(=O)/C(=C\C=C2\N(C)c3ccccc3C2(C)C)SC1=S was read as Kir21 block inactive, TRPC6 activator inactive, TRPC6 inhibitor inactive, TRPC4 block inactive, TRPC4 PAM inactive and TRPC4 agonist inactive.
`O=S(=O)(c1ccc(Cl)cc1)N1CCCC1c1nc2ccccc2s1` (stereo unspecified) gave Kir21 block -4.67, TRPC6 activator inactive, TRPC6 inhibitor inactive, TRPC4 block inactive, TRPC4 PAM inactive and TRPC4 agonist inactive.
For CCCOc1ccc(Br)cc1CSC(=N)N the results were Kir21 block -8.2, TRPC6 activator inactive, TRPC6 inhibitor inactive, TRPC4 block inactive, TRPC4 PAM inactive and TRPC4 agonist inactive.
`C=CCOC(=O)C1=C[C@H](c2ccc(C(F)(F)F)cc2)[C@@H](CCCO)[C@H](OCC)O1` gave Kir21 block inactive, TRPC6 activator inactive, TRPC6 inhibitor inactive, TRPC4 block -5, TRPC4 PAM inactive and TRPC4 agonist inactive.
CC(C)(C)c1ccc(OCC(=O)NCC(c2cccs2)N2CCOCC2)cc1 (stereo unspecified) was read as Kir21 block inactive, TRPC6 activator inactive, TRPC6 inhibitor inactive, TRPC4 block inactive, TRPC4 PAM inactive and TRPC4 agonist inactive.
CC(C)COc1ccc(CN=C(N)N=C(N)N)cc1Cl was read as Kir21 block inactive, TRPC6 activator inactive, TRPC6 inhibitor inactive, TRPC4 block inactive, TRPC4 PAM inactive and TRPC4 agonist 50.
CN(CCC#N)C(=O)c1cc2c(Cl)nc3ccccc3c2s1 was read as Kir21 block inactive, TRPC6 activator inactive, TRPC6 inhibitor inactive, TRPC4 block inactive, TRPC4 PAM inactive and TRPC4 agonist inactive.
`CCc1ccc(O)c(N=Cc2ccccc2O)c1` gave Kir21 block inactive, TRPC6 activator inactive, TRPC6 inhibitor inactive, TRPC4 block inactive, TRPC4 PAM inactive and TRPC4 agonist inactive.
Screening CCOP(=O)(OCC)c1nc(-c2ccccc2)oc1N1CCCCC1 returned Kir21 block inactive, TRPC6 activator inactive, TRPC6 inhibitor inactive, TRPC4 block inactive, TRPC4 PAM inactive and TRPC4 agonist inactive.
CCOC(=O)c1ccc(N=C2C(=S)N(c3ccc(C(=O)OCC)cc3)C(=N)N2/N=C/c2ccccc2)cc1 was read as Kir21 block inactive, TRPC6 activator inactive, TRPC6 inhibitor inactive, TRPC4 block inactive, TRPC4 PAM 17 and TRPC4 agonist inactive.
Oc1ccccc1CN1CCN(C(O)(c2ccccc2)c2ccccc2)CC1 was read as Kir21 block -7.3, TRPC6 activator inactive, TRPC6 inhibitor inactive, TRPC4 block inactive, TRPC4 PAM inactive and TRPC4 agonist inactive.
